The values that follow come from ChEMBL document CHEMBL2157991, “Synthesis and pharmacological evaluation of 2,4-dinitroaryldithiocarbamate derivatives as novel monoacylglycerol lipase inhibitors” (J Med Chem, 2012).

Molecules are shown by their SMILES. Residue numbers refer to the chain shown, from its start. Calls of active or inactive are those of the source. The rule behind the calls is not given here.

Experiment [1] relates to T1, Monoglyceride lipase (Homo sapiens), Q99685 [C208A].
T1 sequence (whole entry): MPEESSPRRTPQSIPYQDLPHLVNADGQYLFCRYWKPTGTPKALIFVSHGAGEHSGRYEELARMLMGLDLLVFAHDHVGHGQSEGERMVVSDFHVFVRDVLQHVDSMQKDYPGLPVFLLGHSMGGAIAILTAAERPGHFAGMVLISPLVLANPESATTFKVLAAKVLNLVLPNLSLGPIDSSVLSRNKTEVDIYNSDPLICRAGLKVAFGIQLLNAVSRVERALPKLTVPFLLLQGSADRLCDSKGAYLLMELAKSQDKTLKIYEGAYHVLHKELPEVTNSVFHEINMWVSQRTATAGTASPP
Put plainly: Inhibition of human MAGL C208A mutant expressed in Escherichia coli. A digest of the protocol:
(§1)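 Homogenates of E. coli expressing wild-type or C201A, C208A, C242A or C208A/C242A mutant MAGL used as enzyme source in the [3H]-2-OG hydrolysis assay; n = 3 in duplicate.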

Experiment [2] deals with T2, Monoglyceride lipase (Homo sapiens) (UniProt Q99685).
T2 sequence (whole entry): T1 sequence (whole entry) with A208C
The experiment in a line: Inhibition of MAGL at 10^-4.5 to 10^-5 M after 30 mins by liquid scintillation counter in presence of DTT. A digest of the protocol: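 Purified MAGL (3 ng; Tris pH 8.0, 50 mM, 0.1% BSA) preincubated 10 min at room temperature with inhibitor at 10−4.5 and 10−5 M or DMSO; DTT (10−2 M) then added, 15 min at 37 °C, before [3H]-2-OG hydrolysis assay as standard; activity normalized to respective control, n analysed by one-way ANOVA with Bonferroni test.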

In experiment [3] the test system is T3, Monoglyceride lipase (Homo sapiens), Q99685 [C201A].
T3 sequence (whole entry): T1 sequence (whole entry) with C201A, A208C
The experiment in a line: Inhibition of human MAGL C201A mutant expressed in Escherichia coli. Put shortly:
as §1

Turning to `CC(C)(C)c1ccc(CN2CCN(C(=S)Sc3ccc([N+](=O)[O-])cc3[N+](=O)[O-])CC2)cc1`, the inhibition entry in experiment [1] and in experiment [2] was “inactive” in each case. For the same compound, in experiment [3], the inhibition result is “Active”.
